From PubChem BioAssay
ZTA DNA inh: counter-screen for EBNA-1 inhibitors: inhibitors of Epstein-Barr virus ZTA. P03206. ZTA-DNA binding, fluorescence polarization. inhibition, % at 11 µM. actives 0.15% (n = 320,000). AID 2234; in the data active = inhibition above about 33%
PP5 inh: blocks human protein phosphatase 5 activity | purified PP5c, OMFP substrate fluorescence | actives 0.18% (n = 320,000) | P53041 | inhibition, % at 6.7 µM;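 active = inhibition above the campaign's mean inhibition across all tested compounds plus 3 SD, cut at about 9.5% in these data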;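 also: 0% = DMSO only and 100% = 100 µM cantharidin control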
Target sequence (P53041 whole entry, looked up): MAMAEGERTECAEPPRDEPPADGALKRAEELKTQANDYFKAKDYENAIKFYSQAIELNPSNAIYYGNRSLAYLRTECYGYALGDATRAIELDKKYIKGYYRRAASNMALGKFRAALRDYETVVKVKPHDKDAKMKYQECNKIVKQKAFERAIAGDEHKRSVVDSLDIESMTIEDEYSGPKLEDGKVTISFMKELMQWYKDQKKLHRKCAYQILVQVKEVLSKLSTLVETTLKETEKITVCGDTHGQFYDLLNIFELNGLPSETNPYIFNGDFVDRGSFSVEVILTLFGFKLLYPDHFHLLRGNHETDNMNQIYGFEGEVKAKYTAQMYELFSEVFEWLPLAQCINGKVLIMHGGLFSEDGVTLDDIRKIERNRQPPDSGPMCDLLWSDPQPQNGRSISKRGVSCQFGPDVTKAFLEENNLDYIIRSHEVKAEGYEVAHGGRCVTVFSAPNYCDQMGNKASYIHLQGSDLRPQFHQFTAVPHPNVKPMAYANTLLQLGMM
PP1 inh: blocks human PP1-alpha phosphatase, a PP5 counter-screen | P62136 | purified PP1alpha, OMFP fluorescence | inhibition, % at 6.7 µM | actives 0.9% (n = 320,000) | AID 2235;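 active = inhibition above the mean inhibition of all tested compounds plus 3 SD, computed separately for each screening campaign, cut at about 15% in these data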
EBNA-1 inhibitor: blocks EBNA-1 binding to DNA | EBNA-1 DNA binding, fluorescence polarization | inhibition, % at 14.8 µM | actives 0.34% (n = 300,000); in the data active = inhibition above about 28%
core dimer inh: blocks dimerization of HCV core protein | inhibition, % at 5 µM | TR-FRET GST/Flag-core106 dimerization, 1536-well | actives 0.33% (n = 300,000);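 active = inhibition above the mean of all tested compounds plus 3 SD, set per screening campaign, cut at about 45% in these data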
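System: GST/Flag-tagged HCV core106 proteins. Incubation: compound-protein-antibody incubation 4 h at 22.5 °C. Technique: HTRF with 340 nm excitation, 617/671 nm emission. Medium: KF-containing HEPES buffer, pH 7.45, DTT, CHAPS, BSA. Read-out: inhibition (%) from 671 over 617 nm ratio. Also added: Eu(K)-anti-GST 90 ng/mL plus XL665-anti-Flag 1 µg/mL.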
PP1 confirm: confirmation of human PP1 phosphatase inhibitors | shares compounds with PP1 inh | purified PP1alpha, OMFP substrate fluorescence | inhibition, % at 6.7 µM | actives 52% (n = 1,900) | AID 2358;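 active = mean PP1 inhibition above a set limit taken from the earlier primary screen, cut at about 15% in these data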
PP5 counter: PP5 phosphatase inhibition, counter-screen for PP1 inhibitors; inhibition, % at 6.7 µM; actives 4% (n = 1,900); AID 2360; shares compounds with PP1 inh; purified PP5c, OMFP fluorescence;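 active = mean PP5 inhibition over triplicate wells above about 9.5% taken from the earlier PP1 screen, limit read from the data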
* hit, by the source's call. The list is not random: actives were taken first. Their share in the collection is about 1.7%.

O=C(N=Nc1c(O)[nH]c2ccccc12)c1cc(-c2cccs2)[nH]n1 was read as ZTA DNA inh 3, PP5 inh 4, PP1 inh 18*, EBNA-1 inhibitor -3, core dimer inh -8, PP1 confirm 24* and PP5 counter 3.
Screening O=C(NCCc1ccccc1)c1nc2c(nnn2Cc2ccccc2Cl)c(=O)[nH]1 returned ZTA DNA inh 19, PP5 inh 0, PP1 inh 47*, EBNA-1 inhibitor 12, core dimer inh 21, PP1 confirm 21* and PP5 counter -1.
C#CCOCCOCCOCCNc1nc(N2CCN(C(=O)CCCCCCCCCCNC(=O)[C@H](CCCCN)n3cc(CCO)nn3)CC2)nc(N2CCN(C(=O)CCCCCCCCCCNC(=O)[C@H](CCCCN)n3cc(CCO)nn3)CC2)n1 was read as ZTA DNA inh 22, PP5 inh 1, PP1 inh 18*, EBNA-1 inhibitor -4, core dimer inh -28, PP1 confirm -15 and PP5 counter -4.
Screening Cc1ccc(/C=N/N2CCN(C3c4ccccc4-c4ccccc43)CC2)o1 returned ZTA DNA inh 12, PP5 inh 0, PP1 inh -3, EBNA-1 inhibitor 3 and core dimer inh 5.
For O=C(COc1ccccc1-c1ccccc1)NN=C1CCCC1 the results were ZTA DNA inh -9, PP5 inh 0, PP1 inh -3, EBNA-1 inhibitor -7 and core dimer inh 1.
For CC(=O)c1cccc(NC(=O)N[C@@H](CC(C)C)C(=O)O)c1 the results were ZTA DNA inh 13, PP5 inh 2, PP1 inh -2, EBNA-1 inhibitor 5 and core dimer inh -1.
`CCNc1nc(NCC)nc(C(=O)NN)n1` gave ZTA DNA inh 11, PP5 inh 1, PP1 inh 24*, EBNA-1 inhibitor 0, core dimer inh -2, PP1 confirm 4 and PP5 counter 0.
For c1ccc(-c2cc(-c3nnc4n3N=C(c3ccc5ccccc5c3)CS4)[nH]n2)cc1 the results were ZTA DNA inh 10, PP5 inh 5, PP1 inh 30*, EBNA-1 inhibitor -2, core dimer inh 23, PP1 confirm 23* and PP5 counter -2.
For Cn1cccc1C(=O)N1CCN(S(=O)(=O)c2ccccc2)CC1 the results were ZTA DNA inh 8, PP5 inh 0, PP1 inh 50*, EBNA-1 inhibitor 13, core dimer inh 10, PP1 confirm -2 and PP5 counter 0.
`CCCNC(=O)C1CCC(CNS(=O)(=O)c2ccc3c(c2)CC(C)N3C(C)=O)CC1` (stereo not given) gave ZTA DNA inh -24, PP5 inh 3, PP1 inh -2, EBNA-1 inhibitor -20 and core dimer inh -8.
Fc1ccc(Oc2nc(-c3ccccn3)nc3ccccc23)cc1 was read as ZTA DNA inh 3, PP5 inh 0, PP1 inh 18*, EBNA-1 inhibitor -6, core dimer inh 8, PP1 confirm 23* and PP5 counter -3.
For CCN(CC)S(=O)(=O)c1ccc2c(c1)C(=NO)c1cc(S(=O)(=O)N(CC)CC)ccc1-2 the results were ZTA DNA inh -5, PP5 inh 2, PP1 inh 0, EBNA-1 inhibitor 0 and core dimer inh 13.
`COc1ccc(S(=O)(=O)N2CCOCC2)cc1NC(=O)Cc1ccc(Cl)c(Cl)c1` gave ZTA DNA inh -2, PP5 inh 8, PP1 inh -1, EBNA-1 inhibitor 2 and core dimer inh -8.
O=C(CSc1nnnn1C1CCCCC1)Nc1nc2c(s1)CCCC2 was read as ZTA DNA inh 9, PP5 inh 5, PP1 inh 1, EBNA-1 inhibitor -8 and core dimer inh 11.
Screening Cc1cc(C)nc(N/N=C/C2=C(N3CCOCC3)C(=C\c3ccc(Cl)cc3)/CC2)n1 returned ZTA DNA inh 8, PP5 inh 2, PP1 inh 2, EBNA-1 inhibitor 1 and core dimer inh 17.
`CCCCC1=CC2=C(c3ccco3)C(=O)C(C)(OC(=O)c3ccc(OC)cc3)C(=O)C2=CN1CC(C)C` (stereo not given) gave ZTA DNA inh 10, PP5 inh 0, PP1 inh 6, EBNA-1 inhibitor 11 and core dimer inh 37.
Screening Cc1ccc(C)c(S(=O)(=O)N2CCN(Cc3ccc(O)c4ncccc34)CC2)c1 returned ZTA DNA inh -11, PP5 inh 6, PP1 inh 31*, EBNA-1 inhibitor -19, core dimer inh 9, PP1 confirm 30* and PP5 counter -7.
`O=C(NCC1CCCN(Cc2cccc(F)c2)C1)c1cccc2ccccc12` (stereo not given) gave ZTA DNA inh -5, PP5 inh 5, PP1 inh -1, EBNA-1 inhibitor -1 and core dimer inh -18.
For COc1ccc(CNC(=O)c2ccc(CNc3c(NC4CCCCC4)c(=O)c3=O)cc2)cc1 the results were ZTA DNA inh -4, PP5 inh 2, PP1 inh 25*, EBNA-1 inhibitor 7, core dimer inh 40, PP1 confirm 14 and PP5 counter -4.
`COc1ccc(OC)c(NC(=O)C2CC(C)=C(C)CC2C(=O)O)c1` (stereo not given) gave ZTA DNA inh -5, PP5 inh -1, PP1 inh 1, EBNA-1 inhibitor 7 and core dimer inh 2.
`c1ccc(-c2nc(N3CCCCCC3)c3ccccc3n2)nc1` gave ZTA DNA inh -9, PP5 inh 0, PP1 inh 27*, EBNA-1 inhibitor -3, core dimer inh 6, PP1 confirm 26* and PP5 counter -2.
For COc1ccc(-c2nc(SC(CC(=O)NCCO)c3cccs3)n[nH]2)cc1 (stereo not given) the results were ZTA DNA inh 7, PP5 inh 3, PP1 inh -5, EBNA-1 inhibitor -4 and core dimer inh 0.
For COc1ccc(S(=O)(=O)N(Cc2ccco2)Cc2cc3ccccc3[nH]c2=O)cc1 the results were ZTA DNA inh 1, PP5 inh 3, PP1 inh 11, EBNA-1 inhibitor -5 and core dimer inh 7.
CN(C)c1ccc(NC(=O)CCN2C(=O)c3cccc([N+](=O)[O-])c3C2=O)cc1 was read as ZTA DNA inh -5, PP5 inh 2, PP1 inh 5, EBNA-1 inhibitor -6 and core dimer inh -3.
Screening C[C@H](NC(=O)[C@@H]1CSC2c3ccccc3C(=O)N21)C(=O)NCc1c(F)cccc1Cl (stereo not given in full) returned ZTA DNA inh -4, PP5 inh 2, PP1 inh 1, EBNA-1 inhibitor -6 and core dimer inh 2.
`CCOc1ccccc1N1CC(C(=O)N(CC)CC(=O)Nc2ccc3c(c2)OCCO3)CC1=O` (stereo not given) gave ZTA DNA inh -10, PP5 inh 2, PP1 inh -3, EBNA-1 inhibitor -2 and core dimer inh -5.
For COc1ccc(CCNc2ccc(C(CC(N)=O)NC(=O)Cc3ccc(Br)cc3)cc2[N+](=O)[O-])cc1 (stereo not given) the results were ZTA DNA inh -4, PP5 inh -5, PP1 inh 18*, EBNA-1 inhibitor -11, core dimer inh 3, PP1 confirm 26* and PP5 counter -3.
